Measurements from ChEMBL document CHEMBL3232952, “Bisphosphonate prodrugs: synthesis and biological evaluation in HuH7 hepatocarcinoma cells” (Eur J Med Chem, 2014).
The source made the active and inactive calls. The rule behind the calls is not given here.

Key:
Huh-7 [1] = test: Cytotoxicity against human HuH7 cells at 1 mM after 144 hrs by MTT assay in presence of IBMX; assay type: functional, cell-based
Method in brief: (§1)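 MTT viability assay with the cells pretreated with IBMX (1 mM) before compound addition; the pretreatment time is given as 30 min in Methods and 1 h in the legend. Then 144 h exposure in 2% FCS medium, MTT (2 mg/mL) for 4 h at 37 °C, DMSO solubilisation and OD read at 570 nm. Mean ± SD of three independent experiments.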

Huh-7 [2] = test: (§2) Cytotoxicity against human HuH7 cells after 144 hrs by MTT assay; assay type: functional, cell-based
Method in brief: (§3)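 MTT assay. HuH7 cells were seeded at 5x10⁴/well and grown 24 h in complete medium, then switched to 2% FCS medium containing compound (10⁻⁶–10⁻³ M) for 144 h. Cells were washed with PBS, given MTT (2 mg/mL) for 4 h at 37 °C, and formazan was dissolved in DMSO. OD was read at 570 nm. Mean ± SD of three independent experiments.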

[3] = as §2; assay type: functional, cell-based; settings: Huh-7, 144 h; method in brief: as §3
[4] = Cytotoxicity against human HuH7 cells at 10 uM to 1 mM after 144 hrs by MTT assay; assay type: functional, Huh-7; method in brief: as §3
[5] = Cytotoxicity against human HuH7 cells at 250 uM after 144 hrs by MTT assay; assay type: functional; settings: Huh-7, 144 h; method in brief: as §3
[6] = Antimigratory activity against human HuH7 cells at 100 uM after 24 hrs relative to control; assay type: functional; settings: Huh-7, 24 h
Method in brief: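 Migration chambers with the insert undersides coated overnight at 4 °C with fibronectin (100 µg/mL). 2.5 × 10⁵ HuH7 cells were placed in the upper chamber with 100 µM compound, with HGF (20 ng/mL) in the lower chamber. After 24 h, non-migrated cells were scraped off, and cells on the lower face were fixed, stained and counted. Results are % of control set at 100%; triplicate.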

[7] = (§4) Antiinvasive activity against human HuH7 cells at 100 uM after 24 hrs by matrigel assay relative to control; assay type: functional, Huh-7
Method in brief: (§5)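 Boyden chambers with 8 µm-pore filters coated with Matrigel. 2.5 × 10⁵ HuH7 cells were seeded in the upper well with 100 µM compound. HGF (20 ng/mL) in the lower chamber served as chemoattractant. After 24 h, non-invaded cells were wiped off, and filters were methanol-fixed and haematoxylin-stained. Cells on the lower surface were counted in 10 fields, expressed as % of control; mean ± SD of three independent experiments.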

[8] = Stability of the compound in D2O assessed as [31P] NMR chemical shift after 5 days by [31P]NMR spectroscopy; assay type: physicochemical; settings: 120 h
Serum [9] = test: Stability in human serum assessed as [31P] NMR chemical shift after 3 days by [31P]NMR spectroscopy; assay type: ADME, cell-free; settings: 72 h
Serum [10] = test: Stability in human serum assessed as [31P] NMR chemical shift after 5 days by [31P]NMR spectroscopy; assay type: ADME, cell-free; settings: 120 h
Huh-7 [11] = test: as §4; assay type: functional; method in brief: as §5
Huh-7 [12] = test: Induction of apoptosis in human HuH7 cells after 144 hrs by Annexin V/propidium iodide staining-based FACS analysis; assay type: functional, cell-based
Method in brief: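 HuH7 cells were exposed to compound for 144 h, then treated and untreated cells were stained with Annexin V and PI. Flow cytometry scored early apoptosis as Ann V⁺/PI⁻ and late apoptosis as Ann V⁺/PI⁺.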

[13] = Stability of the compound in cell culture medium assessed as [31P] NMR chemical shift after 5 days by [31P]NMR spectroscopy; assay type: physicochemical; settings: 120 h
[14] = Stability of the compound in cell culture medium assessed as [31P] NMR chemical shift after 1 day by [31P]NMR spectroscopy; assay type: physicochemical; settings: 24 h
[15] = Drug metabolism in human HuH7 cell extract assessed as phosphorylated metabolite formation by measuring [31P] NMR chemical shift at 0.5 mM after 5 days by [31P]NMR spectroscopy; assay type: ADME, cell-based; settings: huh-7, 120 h, 500 µM
[16] = Stability of the compound in D2O assessed as [31P] NMR chemical shift after 3 days by [31P]NMR spectroscopy; assay type: physicochemical; settings: 72 h
[17] = Stability in human HuH7 cell extract assessed as compound remaining by measuring [31P] NMR chemical shift at 0.5 mM after 5 days by [31P]NMR spectroscopy; assay type: ADME, cell-based; settings: huh-7, 120 h, 500 µM
Serum [18] = test: Stability in human serum assessed as [31P] NMR chemical shift after 1 day by [31P]NMR spectroscopy; assay type: ADME, cell-free; settings: 24 h
[19] = Stability of the compound in cell culture medium assessed as [31P] NMR chemical shift after 3 days by [31P]NMR spectroscopy; assay type: physicochemical; settings: 72 h
[20] = Stability of the compound in D2O assessed as [31P] NMR chemical shift after 1 day by [31P]NMR spectroscopy; assay type: physicochemical; settings: 24 h
Huh-7 [21] = test: Cytotoxicity against human HuH7 cells at 125 uM after 144 hrs by MTT assay in presence of IBMX; assay type: functional, cell-based; method in brief: as §1
[22] = Cell cycle arrest in human HuH7 cells assessed as accumulation at G1 phase after 144 hrs by […]propidium iodide staining-based FACS analysis; assay type: functional; settings: Huh-7
Huh-7 [23] = test: Cytotoxicity against human HuH7 cells at 400 uM after 144 hrs by MTT assay in presence of IBMX; assay type: functional, cell-based
Method in brief: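 HuH7 cells pretreated with IBMX (1 mM) before bisphosphonate was added. Cells were seeded at 5x10⁴ cells/well and held 24 h in complete medium, then exposed 144 h to compound in 2% FCS medium. Read-out by MTT (2 mg/mL, 4 h, 37 °C), DMSO solubilisation, OD 570 nm. Mean ± SD of three independent experiments.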

[24] = Cytotoxicity against human HuH7 cells at 1 mM after 144 hrs by MTT assay; assay type: cell-based; settings: huh-7, 144 h, 1000 µM
Method in brief: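 HuH7 cells plated at 5x10⁴ cells/well in complete medium for 24 h, then switched to 2% FCS medium with bisphosphonate (10^-6 to 10^-3 M range) for 144 h. PBS wash, then MTT (2 mg/mL) 4 h at 37 °C, formazan dissolved in DMSO, OD read at 570 nm. Mean ± SD of three independent experiments.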

For `O=P(O)(Oc1ccccc1)C(O)(c1ccccc1)P(=O)(O)Oc1ccccc1` (stereo not given), which Activity (Huh-7 [1]) is on record?
The Activity was “inactive”.

What about the inhibition (Huh-7 [2]) of the same compound?
The inhibition was “Dose-dependent effect”.

What about the IC50 [3] of the same compound?
Its IC50 is 555 µM.

Which “inhibition (INH)” value [4] does the source give for `COP(=O)(O)C(O)(c1ccc(Br)cc1)P(=O)(O)OC` (stereo not given) here?
The value was 15%.

With `O.O=P(O)(O)C(O)(Cn1ccnc1)P(=O)(O)O` [ZOLEDRONIC ACID] as the compound, how does the inhibition at 250 µM [5] read?
The inhibition at 250 µM was 80%.

And the inhibition at 100 µM [6]?
The inhibition at 100 µM was 72%.

What about the Activity [7] of the same compound?
The Activity was 54%.

And the IC50 [3]?
The IC50 was 60 µM.

With `O=P(O)(Oc1ccccc1)C(O)(c1ccc(Br)cc1)P(=O)(O)Oc1ccccc1` (stereo not given) as the compound, how does the Stability [8] read?
Its Stability is 12.8 ppm.

And the Stability (Serum [9])?
The Stability was 12.65 ppm.

And the inhibition at 250 µM [5]?
The inhibition at 250 µM was 80%.

And the inhibition at 100 µM [6]?
Its inhibition at 100 µM is 68%.

And the Stability (Serum [10])?
Its Stability is 12.8 ppm.

And the Activity (Huh-7 [11])?
Its Activity is “inactive”.

What about the Activity (Huh-7 [12]) of the same compound?
The Activity was “Active”.

And the Stability [13]?
Its Stability is 12.83 ppm.

What about the Stability [14] of the same compound?
Its Stability is 12.85 ppm.

And the Drug metabolism [15]?
The Drug metabolism was “metabolite_detected”.

What about the Stability [16] of the same compound?
Its Stability is 12.78 ppm.

And the Stability [17]?
The Stability was 12.09 ppm.

And the Stability (Serum [18])?
Its Stability is 12.85 ppm.

And the Stability [19]?
Its Stability is 12.83 ppm.

What about the Stability [20] of the same compound?
Its Stability is 12.8 ppm.

What about the Activity (Huh-7 [21]) of the same compound?
The Activity was “inactive”.

What about the Activity [22] of the same compound?
Its Activity is 58%.

And the inhibition (Huh-7 [2])?
The inhibition was “Dose-dependent effect”.

What about the IC50 [3] of the same compound?
Its IC50 is 125 µM.

For `O=P(O)(O)C(O)(c1ccc(Br)cc1)P(=O)(O)O`, which inhibition at 100 µM [6] is on record?
Its inhibition at 100 µM is 95%.

What about the Activity [7] of the same compound?
Its Activity is 40%.

What about the Activity (Huh-7 [12]) of the same compound?
Its Activity is “Active”.

What about the Activity (Huh-7 [23]) of the same compound?
Its Activity is “Active”.

And the Activity [22]?
Its Activity is 58%.

And the inhibition (Huh-7 [2])?
Its inhibition is “Dose-dependent effect”.

And the IC50 [3]?
Its IC50 is 440 µM.

Which Activity (Huh-7 [1]) does the source give for `O=P(O)(O)C(O)(c1ccccc1)P(=O)(O)O` here?
Its Activity is “Active”.

What about the “inhibition (INH)” value [4] of the same compound?
Its value is 15%.

Which Activity [24] does the source give for `CC(C)Cn1c(=O)n(C)c(=O)c2[nH]cnc21` [ISOBUTYLMETHYLXANTHINE] here?
Its Activity is “Non-toxic”.

With `O=P(O)(O)C(O)(c1ccc(Br)cc1)P(=O)(O)Oc1ccccc1` (stereo not given) as the compound, how does the inhibition at 250 µM [5] read?
The inhibition at 250 µM was 80%.

What about the inhibition (Huh-7 [2]) of the same compound?
Its inhibition is “Dose-dependent effect”.

What about the IC50 [3] of the same compound?
The IC50 was 100 µM.
